According to ChEMBL document CHEMBL2010675, “Discovery of GS-9451: an acid inhibitor of the hepatitis C virus NS3/4A protease” (Bioorg Med Chem Lett, 2012):
pEC50, pIC50: −log10 of the molar value. Converted amounts (≈) assume the structure as drawn.

Legend:
[1] = Clearance in dog at 1 mg/kg, iv and 4 mg/kg, po; format: ADME, organism-based, Canis lupus familiaris; conditions: in vivo
How it was run: (§1)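 Dosed at 1.0 mg/kg iv and 4.0 mg/kg po; plasma drug levels followed to derive iv t1/2, oral AUC, clearance, Vdss and oral bioavailability (F).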

Canis familiaris = assay: AUC in dog at 4 mg/kg, po; format: ADME, organism-based, Canis lupus familiaris, Plasma; set-up: dose 4 mg/kg, route oral; conditions: in vivo; how it was run: as §1
[2] = Thermodynamic solubility of the compound at pH 7.3; format: physicochemical; conditions: buffer, read-out: Therm_solubility
Hepatitis C virus [3] = assay: Inhibition of Hepatitis C virus genotype 1b NS3/4A protease; set-up: species or system Hepatitis C virus subtype 1b
[4] = Half life in dog at 1 mg/kg, iv; format: ADME, organism-based, Canis lupus familiaris; set-up: dose 1 mg/kg, route intravenous; conditions: in vivo; how it was run: as §1
[5] = Oral bioavailability in dog at 4 mg/kg; format: ADME, organism-based, Canis lupus familiaris; conditions: in vivo; how it was run: as §1
Hepatitis C virus [6] = assay: Antiviral activity against Hepatitis C virus genotype 1b infected in human Huh cells by luciferase reporter gene based replicon assay; format: functional, organism-based, Hepacivirus hominis
How it was run: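 EC50 from a cell-based assay in Huh-luc cells carrying a subgenomic HCV genotype 1b replicon, with luciferase reporter read-out.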

[7] = Thermodynamic solubility of the compound at pH 2.2; format: physicochemical; conditions: buffer, read-out: Therm_solubility
[8] = Permeability from basolateral to apical side in human Caco2 cells; format: ADME, cell-based; conditions: Caco-2, read-out: permeability
[9] = Permeability from apical to basolateral side in human Caco2 cells; format: ADME, cell-based; conditions: Caco-2, read-out: permeability
[10] = Volume of distribution at steady state in dog at 1 mg/kg, iv and 4 mg/kg, po; format: ADME, organism-based, Canis lupus familiaris; conditions: in vivo, read-out: Vdss; how it was run: as §1
Cynomolgus monkey = assay: AUC in cynomolgus monkey at 4 mg/kg, po; format: ADME, organism-based, Macaca fascicularis, Plasma; set-up: dose 4 mg/kg, route oral; conditions: in vivo; how it was run: as §1
[11] = Half life in rat at 1 mg/kg, iv; format: ADME, organism-based; set-up: dose 1 mg/kg, route intravenous; conditions: in vivo
[12] = Volume of distribution at steady state in cynomolgus monkey at 1 mg/kg, iv and 4 mg/kg, po; format: ADME, organism-based, Macaca fascicularis; conditions: in vivo, read-out: Vdss; how it was run: as §1
[13] = Fraction unbound in cynomolgus monkey plasma; format: ADME, cell-free, Macaca fascicularis
[14] = Clearance in cynomolgus monkey at 1 mg/kg, iv and 4 mg/kg, po; format: ADME, organism-based, Macaca fascicularis; conditions: in vivo; how it was run: as §1
[15] = Cmax in cynomolgus monkey at 4 mg/kg, po; format: ADME, organism-based, Macaca fascicularis; set-up: dose 4 mg/kg, route oral; conditions: in vivo
[16] = Oral bioavailability in rat at 4 mg/kg; format: ADME, organism-based; conditions: in vivo
[17] = Selectivity for hepatitis C virus NS3/4A protease over human proteinase 3
[18] = Fraction unbound in rat plasma; format: ADME, cell-free
[19] = Selectivity for hepatitis C virus NS3/4A protease over human cathepsin L
Hepatitis C virus [20] = assay: Antiviral activity against Hepatitis C virus genotype 1a infected in human assessed as log decrease in viral RNA level at 60 mg, po for 3 days; format: functional, Hepacivirus hominis, subtype 1a
[21] = Inhibition of cytochrome P450 up to 25 uM; format: ADME
[22] = Plasma concentration in human at 300 mg after 24 hrs
[23] = Cmax in rat at 4 mg/kg, po; format: ADME, organism-based; set-up: dose 4 mg/kg, route oral; conditions: in vivo
[24] = Half life in cynomolgus monkey microsomes; format: ADME, Macaca fascicularis, Microsome
Hepatitis C virus [25] = assay: Antiviral activity against Hepatitis C virus genotype 1a infected in human assessed as log decrease in viral RNA level at 200 mg, po for 3 days; format: functional, Hepacivirus hominis, subtype 1a
[26] = Half life in cynomolgus monkey at 1 mg/kg, iv; format: ADME, organism-based, Macaca fascicularis; set-up: dose 1 mg/kg, route intravenous; conditions: in vivo; how it was run: as §1
[27] = Volume of distribution at steady state in rat at 1 mg/kg, iv and 4 mg/kg, po; format: ADME, organism-based; conditions: in vivo, read-out: Vdss
[28] = Elimination half life in human at 10 to 1000 mg; conditions: in vivo, read-out: beta t1/2 (converted)
[29] = Fraction unbound in dog plasma; format: ADME, cell-free, Canis lupus familiaris
[30] = Fraction unbound in human plasma; format: ADME, cell-free
[31] = Drug excretion in rat bile at 1 mg/kg, iv; format: ADME, organism-based; set-up: dose 1 mg/kg, route intravenous; conditions: read-out: Drug excretion
How it was run: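 Bile-duct cannulated rats given drug intravenously; bile collected and the fraction of total dose recovered as parent compound and as glucuronide conjugates measured.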

[32] = Clearance in rat at 1 mg/kg, iv and 4 mg/kg, po; format: ADME, organism-based; conditions: in vivo
[33] = Half life in dog microsomes; format: ADME, Canis lupus familiaris, Microsome
[34] = Selectivity for hepatitis C virus NS3/4A protease over human leukocyte elastase
[35] = Half life in rat microsomes; format: ADME, Microsome
[36] = target: Voltage-gated inwardly rectifying potassium channel KCNH2 (Homo sapiens, UniProt Q12809); assay: Inhibition of human Erg up to 25 uM
Sequence of Voltage-gated inwardly rectifying potassium channel KCNH2 (Q12809 whole entry): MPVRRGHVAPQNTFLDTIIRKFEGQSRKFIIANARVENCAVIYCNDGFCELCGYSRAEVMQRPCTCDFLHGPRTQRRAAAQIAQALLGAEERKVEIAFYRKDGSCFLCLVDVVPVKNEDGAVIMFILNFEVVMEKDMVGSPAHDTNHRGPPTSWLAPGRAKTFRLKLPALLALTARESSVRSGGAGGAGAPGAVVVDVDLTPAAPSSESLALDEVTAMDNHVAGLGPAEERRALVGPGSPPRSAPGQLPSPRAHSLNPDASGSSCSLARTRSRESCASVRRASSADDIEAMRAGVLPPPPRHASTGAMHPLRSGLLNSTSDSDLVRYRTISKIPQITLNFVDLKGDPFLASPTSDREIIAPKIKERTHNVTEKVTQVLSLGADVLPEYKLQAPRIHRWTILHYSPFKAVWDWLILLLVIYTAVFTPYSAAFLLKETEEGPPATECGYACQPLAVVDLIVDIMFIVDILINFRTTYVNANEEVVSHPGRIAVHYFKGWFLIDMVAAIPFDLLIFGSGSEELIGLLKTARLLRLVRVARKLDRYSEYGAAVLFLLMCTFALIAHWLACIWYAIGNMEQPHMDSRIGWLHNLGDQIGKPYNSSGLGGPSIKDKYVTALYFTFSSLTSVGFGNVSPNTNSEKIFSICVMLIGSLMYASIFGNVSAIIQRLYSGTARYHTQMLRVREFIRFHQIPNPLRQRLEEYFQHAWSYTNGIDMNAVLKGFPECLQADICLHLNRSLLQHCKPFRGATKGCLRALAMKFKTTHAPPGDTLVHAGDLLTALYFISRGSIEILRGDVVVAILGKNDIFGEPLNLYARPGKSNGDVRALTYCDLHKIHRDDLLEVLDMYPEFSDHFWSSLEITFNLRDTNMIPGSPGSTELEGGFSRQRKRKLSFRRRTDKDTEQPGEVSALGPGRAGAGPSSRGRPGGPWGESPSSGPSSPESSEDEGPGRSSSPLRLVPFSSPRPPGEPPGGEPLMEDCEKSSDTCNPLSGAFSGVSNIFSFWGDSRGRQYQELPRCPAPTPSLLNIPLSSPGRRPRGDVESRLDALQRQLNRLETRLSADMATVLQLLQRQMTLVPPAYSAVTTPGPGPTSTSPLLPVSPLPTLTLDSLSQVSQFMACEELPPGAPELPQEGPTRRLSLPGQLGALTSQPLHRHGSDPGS

[37] = Cmax in dog at 4 mg/kg, po; format: ADME, organism-based, Canis lupus familiaris; set-up: dose 4 mg/kg, route oral; conditions: in vivo
[38] = Oral bioavailability in cynomolgus monkey at 4 mg/kg; format: ADME, organism-based, Macaca fascicularis; conditions: in vivo; how it was run: as §1
[39] = Half life in human microsomes; format: ADME, Microsome
[40] = target: ATP-binding cassette sub-family C member 2 (Homo sapiens, UniProt Q92887); assay: Inhibition of MRP2
Sequence of ATP-binding cassette sub-family C member 2 (Q92887 whole entry): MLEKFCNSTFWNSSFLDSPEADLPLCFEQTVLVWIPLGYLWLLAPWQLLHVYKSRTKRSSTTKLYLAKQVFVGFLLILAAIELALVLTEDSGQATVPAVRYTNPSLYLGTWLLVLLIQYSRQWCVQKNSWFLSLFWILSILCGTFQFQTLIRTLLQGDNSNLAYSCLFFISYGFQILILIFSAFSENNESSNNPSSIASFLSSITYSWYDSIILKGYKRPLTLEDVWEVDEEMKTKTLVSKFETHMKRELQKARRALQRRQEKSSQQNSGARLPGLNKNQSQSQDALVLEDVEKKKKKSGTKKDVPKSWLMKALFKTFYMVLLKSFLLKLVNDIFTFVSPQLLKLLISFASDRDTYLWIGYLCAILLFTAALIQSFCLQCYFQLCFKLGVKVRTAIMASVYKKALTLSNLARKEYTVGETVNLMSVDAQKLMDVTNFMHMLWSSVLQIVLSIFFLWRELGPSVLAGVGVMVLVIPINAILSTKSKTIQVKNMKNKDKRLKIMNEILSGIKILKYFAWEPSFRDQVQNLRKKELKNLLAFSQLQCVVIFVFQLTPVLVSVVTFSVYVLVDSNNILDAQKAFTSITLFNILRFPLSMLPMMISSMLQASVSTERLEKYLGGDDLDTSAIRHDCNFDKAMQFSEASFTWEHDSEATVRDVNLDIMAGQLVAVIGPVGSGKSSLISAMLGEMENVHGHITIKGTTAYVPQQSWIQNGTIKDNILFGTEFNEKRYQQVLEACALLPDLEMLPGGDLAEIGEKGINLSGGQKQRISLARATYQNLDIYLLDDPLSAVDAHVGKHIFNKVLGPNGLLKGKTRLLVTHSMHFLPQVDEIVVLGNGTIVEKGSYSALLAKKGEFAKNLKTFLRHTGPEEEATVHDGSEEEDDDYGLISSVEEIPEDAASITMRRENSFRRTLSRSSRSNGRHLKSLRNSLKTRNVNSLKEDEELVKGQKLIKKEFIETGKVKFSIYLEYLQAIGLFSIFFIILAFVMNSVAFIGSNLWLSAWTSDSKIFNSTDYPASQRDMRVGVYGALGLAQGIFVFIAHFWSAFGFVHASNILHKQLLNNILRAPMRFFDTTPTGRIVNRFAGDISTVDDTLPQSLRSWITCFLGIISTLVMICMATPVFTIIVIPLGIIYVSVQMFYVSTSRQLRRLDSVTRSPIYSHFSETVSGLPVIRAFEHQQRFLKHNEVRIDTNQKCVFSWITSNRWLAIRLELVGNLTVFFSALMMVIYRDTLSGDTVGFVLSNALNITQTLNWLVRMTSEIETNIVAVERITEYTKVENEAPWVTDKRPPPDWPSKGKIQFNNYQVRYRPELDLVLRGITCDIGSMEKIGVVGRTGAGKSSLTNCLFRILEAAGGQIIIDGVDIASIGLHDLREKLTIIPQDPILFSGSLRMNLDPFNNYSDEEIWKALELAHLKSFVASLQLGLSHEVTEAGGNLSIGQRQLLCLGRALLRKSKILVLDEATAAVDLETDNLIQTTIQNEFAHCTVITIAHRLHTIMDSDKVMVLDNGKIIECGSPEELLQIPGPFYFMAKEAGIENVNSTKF

Rattus norvegicus = assay: AUC in rat at 4 mg/kg, po; format: ADME, organism-based, Plasma; set-up: dose 4 mg/kg, route oral; conditions: in vivo
Hepatitis C virus [41] = assay: Antiviral activity against Hepatitis C virus genotype 1a infected in human assessed as log decrease in viral RNA level at 400 mg, po for 3 days; format: functional, Hepacivirus hominis, subtype 1a
[42] = Inhibition of p-glycoprotein
[43] = Selectivity for hepatitis C virus NS3/4A protease over human cathepsin D
[44] = target: Multidrug resistance-associated protein 1 (Homo sapiens, UniProt P33527); assay: Inhibition of MRP1
Sequence of Multidrug resistance-associated protein 1 (P33527 whole entry): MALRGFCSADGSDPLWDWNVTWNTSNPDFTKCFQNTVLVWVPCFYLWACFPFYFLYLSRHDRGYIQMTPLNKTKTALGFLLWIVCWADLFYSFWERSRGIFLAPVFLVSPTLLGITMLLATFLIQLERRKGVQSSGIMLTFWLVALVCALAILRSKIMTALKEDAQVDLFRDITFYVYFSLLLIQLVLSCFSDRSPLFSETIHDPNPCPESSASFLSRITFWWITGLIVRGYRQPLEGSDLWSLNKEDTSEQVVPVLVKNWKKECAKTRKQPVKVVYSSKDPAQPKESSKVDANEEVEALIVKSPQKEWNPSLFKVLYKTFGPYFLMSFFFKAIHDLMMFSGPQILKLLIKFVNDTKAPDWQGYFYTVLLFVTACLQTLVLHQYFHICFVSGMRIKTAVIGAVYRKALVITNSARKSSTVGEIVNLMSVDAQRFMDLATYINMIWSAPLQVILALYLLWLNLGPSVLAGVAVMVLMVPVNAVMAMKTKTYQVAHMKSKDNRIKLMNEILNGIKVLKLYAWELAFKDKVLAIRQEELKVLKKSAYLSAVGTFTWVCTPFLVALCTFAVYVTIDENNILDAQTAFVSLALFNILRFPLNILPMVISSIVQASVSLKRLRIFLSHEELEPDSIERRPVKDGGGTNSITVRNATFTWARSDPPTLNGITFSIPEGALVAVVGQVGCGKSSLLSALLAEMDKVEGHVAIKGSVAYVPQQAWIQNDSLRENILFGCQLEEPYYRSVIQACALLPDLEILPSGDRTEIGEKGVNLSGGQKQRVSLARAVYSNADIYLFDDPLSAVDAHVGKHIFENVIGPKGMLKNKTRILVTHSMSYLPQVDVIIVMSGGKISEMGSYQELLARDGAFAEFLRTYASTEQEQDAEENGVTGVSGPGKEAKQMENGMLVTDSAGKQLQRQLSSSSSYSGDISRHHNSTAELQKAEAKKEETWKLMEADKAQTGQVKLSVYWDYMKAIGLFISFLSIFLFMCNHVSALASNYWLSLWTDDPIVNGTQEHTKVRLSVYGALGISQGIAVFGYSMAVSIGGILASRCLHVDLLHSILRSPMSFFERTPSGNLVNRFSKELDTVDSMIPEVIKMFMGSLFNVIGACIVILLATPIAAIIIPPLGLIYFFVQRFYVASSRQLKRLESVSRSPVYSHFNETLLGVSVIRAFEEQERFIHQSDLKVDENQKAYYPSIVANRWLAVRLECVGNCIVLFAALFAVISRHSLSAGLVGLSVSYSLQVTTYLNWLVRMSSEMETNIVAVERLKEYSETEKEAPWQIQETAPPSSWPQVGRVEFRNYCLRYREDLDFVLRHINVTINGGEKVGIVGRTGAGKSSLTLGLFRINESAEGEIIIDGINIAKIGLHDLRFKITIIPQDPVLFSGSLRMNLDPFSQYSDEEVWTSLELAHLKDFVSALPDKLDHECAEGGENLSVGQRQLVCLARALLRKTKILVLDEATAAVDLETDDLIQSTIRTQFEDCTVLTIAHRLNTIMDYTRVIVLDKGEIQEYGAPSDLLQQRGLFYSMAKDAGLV

[45] = target: T1, Broad substrate specificity ATP-binding cassette transporter ABCG2 (Homo sapiens, UniProt Q9UNQ0); assay: Inhibition of BCRP; format: ADME
T1 sequence (Q9UNQ0 whole entry): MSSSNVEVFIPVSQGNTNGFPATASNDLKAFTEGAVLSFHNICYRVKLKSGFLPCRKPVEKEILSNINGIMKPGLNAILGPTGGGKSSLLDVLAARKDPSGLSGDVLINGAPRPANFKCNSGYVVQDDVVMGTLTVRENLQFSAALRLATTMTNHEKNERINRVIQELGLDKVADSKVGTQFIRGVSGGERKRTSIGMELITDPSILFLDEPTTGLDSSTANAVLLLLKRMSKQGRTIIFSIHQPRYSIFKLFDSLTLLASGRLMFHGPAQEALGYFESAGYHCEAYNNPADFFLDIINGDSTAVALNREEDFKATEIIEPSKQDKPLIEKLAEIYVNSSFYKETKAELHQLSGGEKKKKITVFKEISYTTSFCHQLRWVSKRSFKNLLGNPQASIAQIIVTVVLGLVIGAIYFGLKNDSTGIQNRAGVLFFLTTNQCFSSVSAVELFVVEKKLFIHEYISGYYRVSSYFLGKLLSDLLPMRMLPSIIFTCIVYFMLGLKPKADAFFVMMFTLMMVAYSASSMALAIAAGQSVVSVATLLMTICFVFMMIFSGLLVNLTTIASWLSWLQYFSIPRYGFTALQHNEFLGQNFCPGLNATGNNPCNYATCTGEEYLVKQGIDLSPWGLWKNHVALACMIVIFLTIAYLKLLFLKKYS

Compound: CC[C@@H]1C[C@]1(NC(=O)[C@@H]1C[C@@H](Oc2cc(-c3csc(NC(C)C)n3)nc3c(Cl)c(OCCN4CCOCC4(C)C)ccc23)CN1C(=O)[C@@H](NC(=O)O[C@@H]1C[C@@H]2C[C@@H]2C1)C(C)(C)C)C(=O)O
- clearance [1]: 0.5 mL/min/kg
- AUC (Canis familiaris): 38.3 µM·h
- solubility thermodynamic [2]: 22 µM (≈ 20.6 µg/mL)
- pIC50 (Hepatitis C virus [3]): 8.38
- half-life [4]: 5.8 h
- bioavailability [5]: 24%
- pEC50 (Hepatitis C virus [6]): 8.49
- solubility thermodynamic [7]: 1900 µM (≈ 1780 µg/mL)
- Papp B→A [8]: 10 ×10⁻⁶ cm/s
- Papp A→B [9]: 6.6 ×10⁻⁶ cm/s
- Vd [10]: 0.21 L/kg

Compound: CC[C@@H]1C[C@]1(NC(=O)[C@@H]1C[C@@H](Oc2cc(-c3csc(NC(C)C)n3)nc3c(Cl)c(OCCN4CC[C@@H](OC)C4)ccc23)CN1C(=O)[C@@H](NC(=O)O[C@@H]1C[C@@H]2C[C@@H]2C1)C(C)(C)C)C(=O)O
- clearance [1]: 3.67 mL/min/kg
- AUC (Canis familiaris): 8.33 µM·h
- solubility thermodynamic [2]: 59 µM (≈ 54.5 µg/mL)
- pIC50 (Hepatitis C virus [3]): 8.54
- half-life [4]: 2.1 h
- bioavailability [5]: 45%
- pEC50 (Hepatitis C virus [6]): 8.42
- solubility thermodynamic [7]: > 100 µM
- Papp B→A [8]: 30 ×10⁻⁶ cm/s
- Papp A→B [9]: 6.1 ×10⁻⁶ cm/s
- Vd [10]: 0.66 L/kg

Compound: CC[C@@H]1C[C@]1(NC(=O)[C@@H]1C[C@@H](Oc2cc(-c3csc(NC(C)C)n3)nc3c(Cl)c(OCCN4CCCCC4)ccc23)CN1C(=O)[C@@H](NC(=O)O[C@@H]1C[C@@H]2C[C@@H]2C1)C(C)(C)C)C(=O)O
- clearance [1]: 2.17 mL/min/kg
- AUC (Canis familiaris): 19.7 µM·h
- solubility thermodynamic [2]: 80 µM (≈ 72.7 µg/mL)
- pIC50 (Hepatitis C virus [3]): 7.60
- half-life [4]: 3 h
- bioavailability [5]: 32%
- pEC50 (Hepatitis C virus [6]): 8.12
- solubility thermodynamic [7]: > 100 µM
- Papp B→A [8]: 20 ×10⁻⁶ cm/s
- Papp A→B [9]: 6.7 ×10⁻⁶ cm/s
- Vd [10]: 0.39 L/kg

Compound: CC[C@@H]1C[C@]1(NC(=O)[C@@H]1C[C@@H](Oc2cc(-c3csc(NC(C)C)n3)nc3c(Cl)c(OCCN4CCOCC4)ccc23)CN1C(=O)[C@@H](NC(=O)O[C@@H]1C[C@@H]2C[C@@H]2C1)C(C)(C)C)C(=O)O [VEDROPREVIR]
- clearance [1]: 4.33 mL/min/kg
- AUC (Canis familiaris): 21.8 µM·h
- AUC (Cynomolgus monkey): 13.1 µM·h
- half-life [11]: 0.62 h
- Vd [12]: 0.76 L/kg
- fraction unbound [13]: 0.016
- clearance [14]: 4.83 mL/min/kg
- Cmax [15]: 3470 nM
- bioavailability [16]: 62%
- Selectivity ratio [17]: > 50000
- solubility thermodynamic [2]: 38 µM (≈ 34.6 µg/mL)
- fraction unbound [18]: 0.011
- Selectivity ratio [19]: > 50000
- pIC50 (Hepatitis C virus [3]): 8.49
- Activity (Hepatitis C virus [20]): 0.88 log10IU/ml
- inhibition (INH) [21]: Not Active
- concentration at 24 h [22]: 400 nM
- half-life [4]: 4.2 h
- Cmax [23]: 576 nM
- bioavailability [5]: 142%
- half-life [24]: 1.32 h
- Activity (Hepatitis C virus [25]): 3.2 log10IU/ml
- half-life [26]: 3.9 h
- Vd [27]: 2.3 L/kg
- half-life [28]: 12 h
- fraction unbound [29]: 0.026
- pEC50 (Hepatitis C virus [6]): 8.70
- fraction unbound [30]: 0.026
- solubility thermodynamic [7]: 790 µM (≈ 719 µg/mL)
- dose excreted [31]: 45%
- clearance [32]: 73.3 mL/min/kg
- half-life [33]: > 6.58 h
- Selectivity ratio [34]: > 50000
- Papp B→A [8]: 8.2 ×10⁻⁶ cm/s
- half-life [35]: > 6.58 h
- inhibition (INH) [36]: Not Active
- Papp A→B [9]: 0.8 ×10⁻⁶ cm/s
- Cmax [37]: 3940 nM
- bioavailability [38]: 49%
- half-life [39]: > 6.58 h
- pIC50 [40]: 4.92
- inhibition (INH) [40]: Dose-dependent effect
- AUC (Rattus norvegicus): 1.41 µM·h
- Activity (Hepatitis C virus [41]): 3.6 log10IU/ml
- pIC50 [42]: 4.47
- inhibition (INH) [42]: Dose-dependent effect
- Selectivity ratio [43]: > 50000
- pIC50 [44]: 4.83
- inhibition (INH) [44]: Dose-dependent effect
- Vd [10]: 1.15 L/kg
- pIC50 [45]: 5.85
